Test results: ChEMBL document CHEMBL1932969, “Acyl derivatives of boswellic acids as inhibitors of NF-κB and STATs” (Bioorg Med Chem Lett, 2012)

Columns and labels:
Format in all cases: functional
[1] = system: DU-145; experiment: Anticancer activity against human DU145 cells assessed as growth inhibition at 50 uM after 48 hrs by SRB assay; conditions: DU-145, 48 h, read-out: GI
Method in brief: (§1)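 Cells exposed to test compounds at 50 µM for 48 h. Read-out is percent growth inhibition, with SEM given. 5-Fluorouracil and adriamycin serve as reference agents.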

[2] = system: PC-3; experiment: Anticancer activity against human PC3 cells assessed as growth inhibition at 50 uM after 48 hrs by SRB assay; conditions: PC-3, 48 h, read-out: GI; method in brief: as §1
[3] = system: HT-29; experiment: Anticancer activity against human HT-29 cells assessed as growth inhibition at 50 uM after 48 hrs by SRB assay; conditions: HT-29, 48 h, read-out: GI; method in brief: as §1
[4] = system: SW-620; experiment: Anticancer activity against human SW620 cells assessed as growth inhibition at 50 uM after 48 hrs by SRB assay; conditions: SW-620, 48 h, read-out: GI; method in brief: as §1
[5] = system: COLO 205; experiment: Anticancer activity against human COLO205 cells assessed as growth inhibition at 50 uM after 48 hrs by SRB assay; conditions: COLO 205, 48 h, read-out: GI; method in brief: as §1
[6] = system: HEp-2; experiment: Anticancer activity against human Hep2 cells assessed as growth inhibition at 50 uM after 48 hrs by SRB assay; conditions: HEp-2, 48 h, read-out: GI; method in brief: as §1

COC(=O)[C@@]1(C)[C@H](O)CC[C@@]2(C)[C@H]1CC[C@]1(C)[C@@H]2C(=O)C=C2[C@@H]3[C@@H](C)[C@H](C)CC[C@]3(C)CC[C@]21C
inhibition of growth at 50 µM [1]: 65%
inhibition of growth at 50 µM [2]: 87%
inhibition of growth at 50 µM [3]: 67%
inhibition of growth at 50 µM [4]: 67%
inhibition of growth at 50 µM [5]: 70%
inhibition of growth at 50 µM [6]: 50%

CC(=O)O[C@@H]1CC[C@@]2(C)[C@@H](CC[C@]3(C)[C@@H]2CC=C2[C@@H]4[C@@H](C)[C@H](C)CC[C@]4(C)CC[C@]23C)[C@@]1(C)C(=O)O
inhibition of growth at 50 µM [1]: 3%
inhibition of growth at 50 µM [2]: 44%
inhibition of growth at 50 µM [3]: 93%
inhibition of growth at 50 µM [4]: 93%
inhibition of growth at 50 µM [5]: 91%
inhibition of growth at 50 µM [6]: 85%

O=c1[nH]cc(F)c(=O)[nH]1 [FLUOROURACIL]
inhibition of growth at 50 µM [1]: 35%
inhibition of growth at 50 µM [2]: 16%
inhibition of growth at 50 µM [3]: 41%
inhibition of growth at 50 µM [4]: 44%
inhibition of growth at 50 µM [5]: 29%
inhibition of growth at 50 µM [6]: 29%

CO[C@@]12[C@H](COC(N)=O)C3=C(C(=O)C(C)=C(N)C3=O)N1C[C@@H]1N[C@@H]12 [MITOMYCIN]
inhibition of growth at 50 µM [1]: 48%
inhibition of growth at 50 µM [2]: 55%
inhibition of growth at 50 µM [3]: 60%
inhibition of growth at 50 µM [4]: 55%
inhibition of growth at 50 µM [5]: 43%
inhibition of growth at 50 µM [6]: 58%

C[C@H]1[C@H](C)CC[C@]2(C)CC[C@]3(C)C(=CC(=O)[C@@H]4[C@@]5(C)CC[C@H](O)[C@](C)(C(=O)O)[C@@H]5CC[C@]43C)[C@H]12
inhibition of growth at 50 µM [1]: 84%
inhibition of growth at 50 µM [2]: 70%
inhibition of growth at 50 µM [3]: 44%
inhibition of growth at 50 µM [4]: 45%
inhibition of growth at 50 µM [5]: 49%
inhibition of growth at 50 µM [6]: 51%

COC(=O)[C@]1(C)[C@@H]2CC[C@]3(C)[C@H](CC=C4[C@@H]5[C@@H](C)[C@H](C)CC[C@]5(C)CC[C@]43C)[C@@]2(C)CC[C@@H]1O
inhibition of growth at 50 µM [1]: 3%
inhibition of growth at 50 µM [2]: 7%
inhibition of growth at 50 µM [3]: 5%
inhibition of growth at 50 µM [4]: 9%
inhibition of growth at 50 µM [5]: 22%
inhibition of growth at 50 µM [6]: 0%

COC(=O)[C@]1(C)[C@@H]2CC[C@]3(C)[C@H](C(=O)C=C4[C@@H]5[C@@H](C)[C@H](C)CC[C@]5(C)CC[C@]43C)[C@@]2(C)CC[C@@H]1O
inhibition of growth at 50 µM [1]: 4%
inhibition of growth at 50 µM [2]: 5%
inhibition of growth at 50 µM [3]: 8%
inhibition of growth at 50 µM [4]: 10%
inhibition of growth at 50 µM [5]: 21%
inhibition of growth at 50 µM [6]: 0%

C[C@H]1[C@H](C)CC[C@]2(C)CC[C@]3(C)C(=CC[C@@H]4[C@@]5(C)CC[C@@H](OC(=O)CCC(=O)O)[C@](C)(C(=O)O)[C@@H]5CC[C@]43C)[C@H]12
inhibition of growth at 50 µM [1]: 93%
inhibition of growth at 50 µM [2]: 90%
inhibition of growth at 50 µM [3]: 72%
inhibition of growth at 50 µM [4]: 67%
inhibition of growth at 50 µM [5]: 88%
inhibition of growth at 50 µM [6]: 55%

C[C@H]1[C@H](C)CC[C@]2(C)CC[C@]3(C)C(=CC(=O)[C@@H]4[C@@]5(C)CC[C@@H](OC=O)[C@](C)(C(=O)O)[C@@H]5CC[C@]43C)[C@H]12
inhibition of growth at 50 µM [1]: 83%
inhibition of growth at 50 µM [2]: 95%
inhibition of growth at 50 µM [3]: 63%
inhibition of growth at 50 µM [4]: 69%
inhibition of growth at 50 µM [5]: 73%
inhibition of growth at 50 µM [6]: 54%

COC(=O)[C@@]1(C)[C@H](O)CC[C@@]2(C)[C@H]1CC[C@]1(C)[C@@H]2CC=C2[C@@H]3[C@@H](C)[C@H](C)CC[C@]3(C)CC[C@]21C
inhibition of growth at 50 µM [1]: 85%
inhibition of growth at 50 µM [2]: 54%
inhibition of growth at 50 µM [3]: 35%
inhibition of growth at 50 µM [4]: 46%
inhibition of growth at 50 µM [5]: 43%
inhibition of growth at 50 µM [6]: 26%

CCC(=O)O[C@H]1CC[C@@]2(C)[C@@H](CC[C@]3(C)[C@@H]2C(=O)C=C2[C@@H]4[C@@H](C)[C@H](C)CC[C@]4(C)CC[C@]23C)[C@@]1(C)C(=O)O
inhibition of growth at 50 µM [1]: 89%
inhibition of growth at 50 µM [2]: 96%
inhibition of growth at 50 µM [3]: 64%
inhibition of growth at 50 µM [4]: 72%
inhibition of growth at 50 µM [5]: 83%
inhibition of growth at 50 µM [6]: 63%

CC(=O)O[C@H]1CC[C@@]2(C)[C@@H](CC[C@]3(C)[C@@H]2C(=O)C=C2[C@@H]4[C@@H](C)[C@H](C)CC[C@]4(C)CC[C@]23C)[C@@]1(C)C(=O)O
inhibition of growth at 50 µM [1]: 83%
inhibition of growth at 50 µM [2]: 62%
inhibition of growth at 50 µM [3]: 44%
inhibition of growth at 50 µM [4]: 44%
inhibition of growth at 50 µM [5]: 54%
inhibition of growth at 50 µM [6]: 47%

COc1cccc2c1C(=O)c1c(O)c3c(c(O)c1C2=O)C[C@@](O)(C(=O)CO)C[C@@H]3O[C@H]1C[C@H](N)[C@H](O)[C@H](C)O1 [DOXORUBICIN]
inhibition of growth at 50 µM [1]: 90%
inhibition of growth at 50 µM [2]: 86%
inhibition of growth at 50 µM [3]: 88%
inhibition of growth at 50 µM [4]: 72%
inhibition of growth at 50 µM [5]: 81%
inhibition of growth at 50 µM [6]: 64%

CC(=O)O[C@@H]1CC[C@@]2(C)[C@@H](CC[C@]3(C)[C@@H]2C(=O)C=C2[C@@H]4[C@@H](C)[C@H](C)CC[C@]4(C)CC[C@]23C)[C@@]1(C)C(=O)O [AKBA]
inhibition of growth at 50 µM [1]: 85%
inhibition of growth at 50 µM [2]: 76%
inhibition of growth at 50 µM [3]: 88%
inhibition of growth at 50 µM [4]: 88%
inhibition of growth at 50 µM [5]: 85%
inhibition of growth at 50 µM [6]: 59%

COC(=O)[C@@]1(C)C(=O)CC[C@]2(C)[C@H]3CC=C4[C@@H]5[C@@H](C)[C@H](C)CC[C@]5(C)CC[C@@]4(C)[C@]3(C)CC[C@@H]12
inhibition of growth at 50 µM [1]: 50%
inhibition of growth at 50 µM [2]: 44%
inhibition of growth at 50 µM [3]: 33%
inhibition of growth at 50 µM [4]: 34%
inhibition of growth at 50 µM [5]: 34%
inhibition of growth at 50 µM [6]: 7%

C[C@H]1[C@H](C)CC[C@]2(C)CC[C@]3(C)C(=CC[C@@H]4[C@@]5(C)CC[C@@H](OC=O)[C@](C)(C(=O)O)[C@@H]5CC[C@]43C)[C@H]12
inhibition of growth at 50 µM [1]: 90%
inhibition of growth at 50 µM [2]: 95%
inhibition of growth at 50 µM [3]: 76%
inhibition of growth at 50 µM [4]: 87%
inhibition of growth at 50 µM [5]: 90%
inhibition of growth at 50 µM [6]: 72%

C[C@H]1[C@H](C)CC[C@]2(C)CC[C@]3(C)C(=CC(=O)[C@@H]4[C@@]5(C)CC[C@@H](O)[C@](C)(C(=O)O)[C@@H]5CC[C@]43C)[C@H]12 [11-KETO BOSWELLIC ACID]
inhibition of growth at 50 µM [1]: 95%
inhibition of growth at 50 µM [2]: 100%
inhibition of growth at 50 µM [3]: 39%
inhibition of growth at 50 µM [4]: 28%
inhibition of growth at 50 µM [5]: 52%
inhibition of growth at 50 µM [6]: 35%

COC(=O)[C@@]1(C)C(=O)CC[C@]2(C)[C@H]3C(=O)C=C4[C@@H]5[C@@H](C)[C@H](C)CC[C@]5(C)CC[C@@]4(C)[C@]3(C)CC[C@@H]12
inhibition of growth at 50 µM [1]: 23%
inhibition of growth at 50 µM [2]: 3%
inhibition of growth at 50 µM [3]: 17%
inhibition of growth at 50 µM [4]: 11%
inhibition of growth at 50 µM [5]: 30%
inhibition of growth at 50 µM [6]: 10%

C[C@H]1[C@H](C)CC[C@]2(C)CC[C@]3(C)C(=CC[C@@H]4[C@@]5(C)CC[C@H](O)[C@](C)(C(=O)O)[C@@H]5CC[C@]43C)[C@H]12
inhibition of growth at 50 µM [1]: 89%
inhibition of growth at 50 µM [2]: 72%
inhibition of growth at 50 µM [3]: 70%
inhibition of growth at 50 µM [4]: 63%
inhibition of growth at 50 µM [5]: 81%
inhibition of growth at 50 µM [6]: 69%

CCCC(=O)O[C@H]1CC[C@@]2(C)[C@@H](CC[C@]3(C)[C@@H]2CC=C2[C@@H]4[C@@H](C)[C@H](C)CC[C@]4(C)CC[C@]23C)[C@@]1(C)C(=O)O
inhibition of growth at 50 µM [1]: 89%
inhibition of growth at 50 µM [2]: 83%
inhibition of growth at 50 µM [3]: 57%
inhibition of growth at 50 µM [4]: 79%
inhibition of growth at 50 µM [5]: 67%
inhibition of growth at 50 µM [6]: 63%

C[C@H]1[C@H](C)CC[C@]2(C)CC[C@]3(C)C(=CC(=O)[C@@H]4[C@@]5(C)CC[C@H](OC(=O)CCC(=O)O)[C@](C)(C(=O)O)[C@@H]5CC[C@]43C)[C@H]12
inhibition of growth at 50 µM [1]: 83%
inhibition of growth at 50 µM [2]: 62%
inhibition of growth at 50 µM [3]: 17%
inhibition of growth at 50 µM [4]: 4%
inhibition of growth at 50 µM [5]: 28%
inhibition of growth at 50 µM [6]: 19%

C[C@H]1[C@H](C)CC[C@]2(C)CC[C@]3(C)C(=CC(=O)[C@@H]4[C@@]5(C)CC[C@@H](OC(=O)CCC(=O)O)[C@](C)(C(=O)O)[C@@H]5CC[C@]43C)[C@H]12
inhibition of growth at 50 µM [1]: 51%
inhibition of growth at 50 µM [2]: 38%
inhibition of growth at 50 µM [3]: 5%
inhibition of growth at 50 µM [4]: 4%
inhibition of growth at 50 µM [5]: 2%
inhibition of growth at 50 µM [6]: 6%

C[C@H]1[C@H](C)CC[C@]2(C)CC[C@]3(C)C(=CC[C@@H]4[C@@]5(C)CC[C@H](OC(=O)CCC(=O)O)[C@](C)(C(=O)O)[C@@H]5CC[C@]43C)[C@H]12
inhibition of growth at 50 µM [1]: 48%
inhibition of growth at 50 µM [2]: 35%
inhibition of growth at 50 µM [3]: 13%
inhibition of growth at 50 µM [4]: 5%
inhibition of growth at 50 µM [5]: 19%
inhibition of growth at 50 µM [6]: 11%

CCCC(=O)O[C@H]1CC[C@@]2(C)[C@@H](CC[C@]3(C)[C@@H]2C(=O)C=C2[C@@H]4[C@@H](C)[C@H](C)CC[C@]4(C)CC[C@]23C)[C@@]1(C)C(=O)O
inhibition of growth at 50 µM [1]: 92%
inhibition of growth at 50 µM [2]: 94%
inhibition of growth at 50 µM [3]: 62%
inhibition of growth at 50 µM [4]: 79%
inhibition of growth at 50 µM [5]: 91%
inhibition of growth at 50 µM [6]: 66%
